The target of test [1] is T1, 72 kDa type IV collagenase (Homo sapiens, UniProt P08253). Put plainly: Inhibition of MMP2 at 5 uM.
Target sequence in this assay (P08253 110-660 limits assumed): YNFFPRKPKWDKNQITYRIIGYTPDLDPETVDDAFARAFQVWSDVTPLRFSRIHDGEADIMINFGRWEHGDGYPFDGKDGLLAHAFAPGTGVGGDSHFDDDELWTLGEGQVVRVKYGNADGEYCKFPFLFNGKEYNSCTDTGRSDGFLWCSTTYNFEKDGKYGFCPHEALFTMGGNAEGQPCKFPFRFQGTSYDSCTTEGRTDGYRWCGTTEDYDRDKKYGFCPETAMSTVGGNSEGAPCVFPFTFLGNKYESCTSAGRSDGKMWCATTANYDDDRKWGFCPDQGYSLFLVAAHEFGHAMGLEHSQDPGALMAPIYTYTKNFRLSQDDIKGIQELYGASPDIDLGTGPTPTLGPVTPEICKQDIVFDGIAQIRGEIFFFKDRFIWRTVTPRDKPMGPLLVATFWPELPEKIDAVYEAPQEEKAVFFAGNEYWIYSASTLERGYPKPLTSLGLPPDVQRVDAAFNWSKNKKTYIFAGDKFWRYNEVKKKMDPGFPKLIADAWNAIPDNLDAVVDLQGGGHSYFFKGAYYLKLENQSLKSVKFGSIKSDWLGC
Test [2] addresses T1, 72 kDa type IV collagenase. Briefly: Inhibition of MMP2 at 50 uM.
Target sequence in this assay (P08253 110-660 limits assumed): as above
For test [3], the system named is U-266. Put plainly: Cytotoxicity against human U266 cells assessed as reduction of cell viability at 1 uM after 48 hrs by MTS assay. The format is functional, cell-based. In outline: (§1)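 Multiple myeloma cells were exposed to compound at a single concentration for 48 h, alongside a DMSO vehicle control. Viability was then read by MTS assay. Each value is the mean of three determinations, deviating <10% from the mean.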
Background: Formazan colour is commonly taken as a measure of viable cells.

Test [4] concerns RPMI-8226. Briefly: Cytotoxicity against human RPMI8226 cells assessed as reduction of cell viability at 1 uM after 48 hrs by MTS assay. The format is functional, cell-based. In outline:
as §1

For test [5], the system named is RPMI-8226. Briefly: Cytotoxicity against human RPMI8226 cells assessed as reduction of cell viability at 10 uM after 48 hrs by MTS assay. The test is classed as functional, cell-based. In outline:
as §1

The next test has as its system A2058. Briefly: Cytotoxicity against human A2058 cells assessed as reduction of cell viability after 48 hrs by MTS assay. The test is classed as functional, cell-based. The following applies: A2058, 48 h. An outline of the steps: (§2)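 IC50 from cell viability read by MTS assay run to the manufacturer's protocol, after 48 h exposure to compound. Each value is the mean of three determinations, deviating <10% from the mean.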

For a further test, the system named is DU-145. Put plainly: Cytotoxicity against human DU145 cells assessed as reduction of cell viability after 48 hrs by MTS assay. The test is classed as functional, cell-based. As to conditions: for pIC50: DU-145, 48 h. An outline of the steps: as §2
Test [6] concerns KMS-11. Put plainly: Cytotoxicity against human KMS11 cells assessed as reduction of cell viability at 10 uM after 48 hrs by MTS assay. The format is functional, cell-based. An outline of the steps:
as §1

Test [7] relates to U-266. Briefly: Cytotoxicity against human U266 cells assessed as reduction of cell viability at 10 uM after 48 hrs by MTS assay. The test is classed as functional, cell-based. An outline of the steps:
as §1

The subject of the next test is MDA-MB-435. Put plainly: Cytotoxicity against human MDA-MB-435 cells assessed as reduction of cell viability after 48 hrs by MTS assay. The format is functional, cell-based. The following applies: MDA-MB-435, 48 h. In outline:
as §2

Test [8] deals with KMS-11. Briefly: Cytotoxicity against human KMS11 cells assessed as reduction of cell viability at 1 uM after 48 hrs by MTS assay. The format is functional, cell-based. In outline:
as §1

Test [9] addresses T1, 72 kDa type IV collagenase. Put plainly: Inhibition of MMP2.
Target sequence in this assay (P08253 whole entry): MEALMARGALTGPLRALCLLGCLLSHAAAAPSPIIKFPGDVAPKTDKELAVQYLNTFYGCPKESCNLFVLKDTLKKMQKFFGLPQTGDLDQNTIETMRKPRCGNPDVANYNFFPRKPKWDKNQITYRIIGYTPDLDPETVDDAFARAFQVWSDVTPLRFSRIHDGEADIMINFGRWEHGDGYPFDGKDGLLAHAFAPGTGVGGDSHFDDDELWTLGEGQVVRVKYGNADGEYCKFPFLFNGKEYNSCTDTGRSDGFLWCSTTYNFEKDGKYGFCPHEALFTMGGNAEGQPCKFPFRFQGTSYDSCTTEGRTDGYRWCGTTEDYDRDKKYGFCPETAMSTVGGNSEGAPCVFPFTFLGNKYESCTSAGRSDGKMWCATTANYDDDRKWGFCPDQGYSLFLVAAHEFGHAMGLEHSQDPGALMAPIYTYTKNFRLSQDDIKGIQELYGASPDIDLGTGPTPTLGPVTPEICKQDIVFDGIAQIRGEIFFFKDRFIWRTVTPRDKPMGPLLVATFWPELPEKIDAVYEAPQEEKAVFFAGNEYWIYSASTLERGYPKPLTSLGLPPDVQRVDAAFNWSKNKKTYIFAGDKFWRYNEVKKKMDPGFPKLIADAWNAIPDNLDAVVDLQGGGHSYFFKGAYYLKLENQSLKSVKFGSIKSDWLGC

Molecules are shown by their SMILES. pIC50: −log10 of the molar value. Calls of active or inactive are those of the source. No cut-off for these calls is given here.

Broadly, the inhibition is the change of the read-out against control, counted positive when it falls. The term pIC50 denotes the negative decadic logarithm of the IC50, by convention in mol/L.

`CC(C)Cc1nccc2nc(N)[nH]c12`: the inhibition in test [1] worked out at 31%; in test [2], 22%.

Consider `Nc1nc2ccnc(C3CCCCC3)c2[nH]1`, for which the inhibition is 9% in test [1] and 40% in test [2].

In the case of `Nc1nc2ccnc(-c3c[nH]c4ccccc34)c2[nH]1`, the figures for the inhibition in test [1] and in test [2] were 25% and 26%, respectively.

Regarding `NC1=NC2C=CC=NC(c3ccc(Cl)cc3)=C2N1` (stereo not drawn), the result with U-266 [3], in the test on RPMI-8226 [4], in the test with RPMI-8226 [5], in the test with KMS-11 [6], with U-266 [7] and with KMS-11 [8] was Active. Besides, the inhibition in test [1] turned out to be 27%; in test [2] it was 54%. The pIC50 in the test with A2058 is 5.29; in the test with DU-145, 5.21; in the test with MDA-MB-435, 5.44. In addition, in the test on DU-145, the Activity result was “Dose-dependent effect”.

Regarding `Nc1nc2ccnc(-c3cccc4ccccc34)c2[nH]1`, the inhibition in test [1] amounted to 20%.

As to `NC1=NC2C=CC=NC(C3CCCCC3)=C2N1` (stereo not drawn), the outcome in the test with U-266 [3], in the test on RPMI-8226 [4], with RPMI-8226 [5], in the test with KMS-11 [6], in the test on U-266 [7] and with KMS-11 [8] was Active. In addition, the inhibition was 23% in [1] and 53% in [2]. The negative-log IC50 (pIC50) was 5.35 with A2058, 5.30 with DU-145 and 5.47 in the test on MDA-MB-435. Also, in the test with DU-145, the Activity result is “Dose-dependent effect”.

Take `CC(C)CC1=C2NC(N)=NC2C=CC=N1` (stereo not drawn): the result with U-266 [3], in the test on RPMI-8226 [4], in the test with RPMI-8226 [5], in the test on KMS-11 [6], in the test on U-266 [7] and in the test on KMS-11 [8] was Active. The figures for the inhibition in [1] and in test [2] were 27% and 60%, respectively. Also, the values for the negative logarithm of the IC50 (pIC50) in the test with A2058, in the test on DU-145 and with MDA-MB-435 were 5.39, 5.37 and 5.54, respectively. For the same compound, the Activity result in the test on DU-145 was “Dose-dependent effect”.

Take `CC(C)c1nccc2nc(N)[nH]c12`: the inhibition in test [1] was found to be 25%; in [2], 17%.

As to `Nc1nc2c(-c3cc(Br)c(Br)[nH]3)nccc2[nH]1` [AGELADINE A], the negative-log IC50 (pIC50) in test [9] was 5.77.

Consider `CC(C)C1=C2NC(N)=NC2C=CC=N1` (stereo not drawn), for which the outcome with U-266 [3], in the test with RPMI-8226 [4], in the test on RPMI-8226 [5], with KMS-11 [6], in the test on U-266 [7] and with KMS-11 [8] was Active. For the same compound, the inhibition in test [1] stood at 28%; in [2] it was 52%. For the same compound, the figures for the negative-log IC50 (pIC50) with A2058, in the test on DU-145 and in the test on MDA-MB-435 were 5.02, 5.12 and 5.17, respectively. In addition, in the test with DU-145, the Activity entry was “Dose-dependent effect”.

Source of the values: ChEMBL document CHEMBL1153166, “Synthesis and anticancer activities of ageladine A and structural analogs” (Bioorg Med Chem Lett, 2010).
